From PubChem BioAssay
PMI act satM6P = PMI (human) activation, high substrate; P34949; coupled PMI enzyme assay, resazurin fluorescence, 20 min; active compounds read high; 1 = untreated enzyme, 0 = substrate-free blank; activation factor at 20 µM; 0.34% of 190,000 active; AID 1216;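 active means activation factor of 2 or more at 20 µM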
Target sequence (P34949 whole entry, looked up): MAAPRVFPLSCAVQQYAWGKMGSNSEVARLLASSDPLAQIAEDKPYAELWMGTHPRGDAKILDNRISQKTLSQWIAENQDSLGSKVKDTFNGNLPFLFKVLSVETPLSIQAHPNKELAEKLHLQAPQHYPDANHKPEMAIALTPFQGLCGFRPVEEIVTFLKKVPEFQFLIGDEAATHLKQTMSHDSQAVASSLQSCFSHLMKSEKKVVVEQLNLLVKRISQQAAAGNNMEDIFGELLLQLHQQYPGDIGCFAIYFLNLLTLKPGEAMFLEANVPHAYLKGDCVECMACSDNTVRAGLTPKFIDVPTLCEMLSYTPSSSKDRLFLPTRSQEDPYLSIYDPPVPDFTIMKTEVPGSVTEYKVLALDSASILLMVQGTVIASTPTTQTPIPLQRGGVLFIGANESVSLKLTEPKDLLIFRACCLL
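assay system = human phosphomannose isomerase with PGI, G6PDH, diaphorase coupling enzymes | quantity = 15 ng/mL PMI | incubation = enzyme reaction with compound 20 min at room temperature | medium = HEPES pH 7.4 buffer with MgCl2 and Tween-20 | compound dosing = one concentration, 20 µM, in 1% DMSO | measured by = Diaphorase-driven resazurin-to-resorufin fluorescence, excitation 544, emission 590 nm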
bCat KO growth = beta-catenin-lacking colon tumor cell growth suppression; HCT116 beta-catenin knockout viability, CellTiter-Glo, 60 h; active compounds read low; viability, % at 10 µM; 1.5% of 140,000 active;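 active means viability at or under a set limit, the compound median less 4 SD, cut at about 6% in these data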;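 further: 0% = Hyamine 1622 control at 20 µM and 100% = untreated cell control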
PMI activator = phosphomannose isomerase (human) activation; purified human PMI, coupled resazurin fluorescence, 20 min; active compounds read high; 1 = vehicle control, 0 substrate-free wells; P34949; 0.005% of 190,000 active; activation factor at 20 µM;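 active means activation factor of 2 or more at 20 µM, relative to plate controls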
PTEN del growth = growth suppressors of cells with PTEN tumor suppressor deletion; HCT116 PTEN-null viability, CellTiter-Glo, 60 h; active compounds read low; viability, % at 10 µM; 1.2% of 140,000 active; AID 827;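 active means viability at or below a set limit, 4 SD under the median of all tested compounds, cut at about 3.7% in these data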;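 further: PTEN knockout HCT116 line with beta catenin targeted HCT116 as companion control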
Lmaj promast = reduces viability of Leishmania major promastigotes. resazurin fluorescence viability. inhibition, % at 10 µM. 9% of 200,000 active. AID 1063; in the data active means inhibition above about 50%;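 further: promastigotes grown with compound for 44 hours at 28 °C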
An asterisk follows results filed as active. Only some compounds are listed: those with a hit (about 9.6% of all), similar ones and a draw of the others.

Screening O=[N+]([O-])c1ccc(CN2CCN(Cc3c[nH]c4ccccc34)CC2)cc1 returned PMI act satM6P 1.1, PMI activator 1.1 and Lmaj promast 83*.
Screening Nc1[nH]n2c(=O)c3c(nc2c1N=Nc1ccc(Cl)cc1)CCCC3 returned PMI act satM6P 0.9, bCat KO growth 11, PMI activator 1, PTEN del growth 10 and Lmaj promast 79*.
Screening COc1cccc(CC2(CO)CCCN(Cc3cn[nH]c3-c3cc(C)ccc3C)C2)c1 (stereo unspecified) returned PMI act satM6P 0.9, PMI activator 1 and Lmaj promast 18.
`CC[n+]1c(/C=C/N(C)c2ccccc2)oc2ccc(F)cc21` gave PMI act satM6P 0.7, bCat KO growth 22, PMI activator 1.2, PTEN del growth 35 and Lmaj promast 84*.
For CCC(O)(c1ccc(OC)cc1)C(CN1CCOCC1)c1ccccc1 (stereo unspecified) the results were PMI act satM6P 1.1, PMI activator 1.2 and Lmaj promast 9.
`OCC(CO)(CO)N=Cc1c(O)ccc2ccccc12` gave PMI act satM6P 0.3, bCat KO growth 89, PMI activator 0.6, PTEN del growth 96 and Lmaj promast 97*.
Screening CC(=O)CC1(OC(C)=O)C(=O)N(C)c2ccccc21 (stereo unspecified) returned PMI act satM6P 1, PMI activator 1 and Lmaj promast 97*.
Screening COc1cc(/C=N\n2nnnc2N)ccc1OCc1ccc(F)cc1 returned PMI act satM6P 1.1, bCat KO growth 94, PMI activator 1, PTEN del growth 101 and Lmaj promast -3.
CC[C@H](C)C(C(=O)N1CCN(C(=O)OC(C)(C)C)CC1)n1cc(C(Cc2ccc(O)cc2)NC(=O)OC(C)(C)C)nn1 (stereo partly specified) was read as PMI act satM6P 0.9, PMI activator 1 and Lmaj promast -2.
Screening CC1=Nc2cc(C(=O)NCc3ccco3)ccc2Sc2ccc(C)cc21 returned PMI act satM6P 0.9, bCat KO growth 11, PMI activator 0.9, PTEN del growth 10 and Lmaj promast 59*.
Cc1ccnn1CCSCC(=O)O was read as PMI act satM6P 1.1, bCat KO growth 93, PMI activator 1.1, PTEN del growth 98 and Lmaj promast -4.
Screening C=CCNC(=O)COC(=O)c1ccc(Sc2nncn2C)c([N+](=O)[O-])c1 returned PMI act satM6P 0.9, PMI activator 1 and Lmaj promast -8.
Screening Cc1ccc(C)c2[nH]c(=O)c(CN(Cc3ccco3)C(=S)NCC3CCCO3)cc12 (stereo unspecified) returned PMI act satM6P 1.3, PMI activator 1.2 and Lmaj promast 59*.
`CC(C)(C)c1ccc(C(=O)CC(Sc2ccc(Cl)cc2)C(=O)O)cc1` (stereo unspecified) gave PMI act satM6P 1, PMI activator 0.9 and Lmaj promast 78*.
CCOC(=O)C1(CC2CCCCO2)CCN(S(=O)(=O)c2cccc(F)c2)CC1 (stereo unspecified) was read as PMI act satM6P 0.9, PMI activator 0.9 and Lmaj promast -1.
For N/C(=N\c1nc2c(c(=O)[nH]1)CCC2)Nc1ccccc1 the results were PMI act satM6P 0.9, bCat KO growth 78, PMI activator 1, PTEN del growth 98 and Lmaj promast 73*.
`Cc1csc(NC(=O)c2cc3c(s2)CCCC3)n1` gave PMI act satM6P 0.9, bCat KO growth 61, PMI activator 0.9, PTEN del growth 69 and Lmaj promast 96*.
Screening CC(=O)c1ccc2noc(-c3ccc(C)cc3)c2c1 returned PMI act satM6P 2*, PMI activator 1.9 and Lmaj promast -3.
Screening CCC(C(=O)Nc1sc(C(N)=O)c(C)c1C(=O)OC)c1ccccc1 (stereo unspecified) returned PMI act satM6P 1, PMI activator 0.9 and Lmaj promast 24.
Screening CCOC(=O)N1CCN(Cc2nc(-c3ccc(OC)cc3)no2)CC1 returned Lmaj promast -14.
`Cc1ccc2cc(CN(CC3CCCO3)C(=S)Nc3ccccc3)c(=O)[nH]c2c1C` (stereo unspecified) gave PMI act satM6P 1, bCat KO growth 29, PMI activator 0.9, PTEN del growth 28 and Lmaj promast 67*.
COc1ccc(N2CCN(C(=O)NC3CC(=O)N(c4ccc(OC)cc4)C3)CC2)cc1 (stereo unspecified) was read as PMI act satM6P 0.9, PMI activator 1 and Lmaj promast -3.
For COc1ccc(CNC(=O)/C=C/c2ccco2)cc1OC the results were PMI act satM6P 1, PMI activator 1 and Lmaj promast 0.
CN(C)CCCNc1oc(-c2ccc(Cl)cc2)nc1C#N was read as PMI act satM6P 1.1, bCat KO growth 77, PMI activator 1.1, PTEN del growth 79 and Lmaj promast 83*.
For O=C(Nc1cc(C(F)(F)F)ccc1-n1cncn1)c1ccc(Cl)cc1 the results were PMI act satM6P 1, bCat KO growth 91, PMI activator 0.9, PTEN del growth 105 and Lmaj promast -2.
`Fc1cccc2sc(Nc3nc4cc5c(cc4s3)OCCO5)nc12` gave PMI act satM6P 1, bCat KO growth 71, PMI activator 0.9, PTEN del growth 84 and Lmaj promast 49.
For O=C(NNc1c2ccccc2nc2ccccc12)c1ccccc1O the results were PMI act satM6P 1.2, bCat KO growth 42, PMI activator 1.2, PTEN del growth 43 and Lmaj promast 21.
C=CCOc1ccccc1CNc1ccccc1C was read as PMI act satM6P 1.5, bCat KO growth 77, PMI activator 1.3, PTEN del growth 89 and Lmaj promast -1.
`Cc1ccc(S(=O)(=O)NCCCN2CCOCC2)cc1C` gave PMI act satM6P 1, bCat KO growth 90, PMI activator 1, PTEN del growth 96 and Lmaj promast 88*.
Screening CCn1c(COc2ccc3c(c2)CCCC3)nnc1SCC(=O)Nc1ccc(C(=O)OC)cc1 returned PMI act satM6P 1, bCat KO growth 97, PMI activator 1, PTEN del growth 90 and Lmaj promast 2.
For N#C/C(=C\c1ccc([N+](=O)[O-])o1)c1nc2ccccc2[nH]1 the results were PMI act satM6P 1, bCat KO growth 0.7*, PMI activator 1, PTEN del growth 0.6* and Lmaj promast 100*.
O=C(CSc1nc2c(c(=O)n1-c1ccc(Cl)cc1)SCC2)N1CCCC1 was read as PMI act satM6P 1, bCat KO growth 86, PMI activator 1, PTEN del growth 83 and Lmaj promast -9.
